Calls of active or inactive are those of the source. The calls are words filed in the database; no cut-off is given here.
Key:
HepG2 = experiment: Antiproliferative activity against human HepG2 cells assessed as reduction in cell growth at 8 uM incubated for 72 hrs by CCK-8 assay relative to control; format: functional
Histone deacetylase 1 = Histone deacetylase 1 (Homo sapiens, UniProt Q13547); experiment: Inhibition of recombinant human HDAC1 using SIRT1 as substrate incubated for 10 mins followed by substrate addition and measured after 30 mins by fluorescence based assay
Chain of Histone deacetylase 1 (Q13547 whole entry): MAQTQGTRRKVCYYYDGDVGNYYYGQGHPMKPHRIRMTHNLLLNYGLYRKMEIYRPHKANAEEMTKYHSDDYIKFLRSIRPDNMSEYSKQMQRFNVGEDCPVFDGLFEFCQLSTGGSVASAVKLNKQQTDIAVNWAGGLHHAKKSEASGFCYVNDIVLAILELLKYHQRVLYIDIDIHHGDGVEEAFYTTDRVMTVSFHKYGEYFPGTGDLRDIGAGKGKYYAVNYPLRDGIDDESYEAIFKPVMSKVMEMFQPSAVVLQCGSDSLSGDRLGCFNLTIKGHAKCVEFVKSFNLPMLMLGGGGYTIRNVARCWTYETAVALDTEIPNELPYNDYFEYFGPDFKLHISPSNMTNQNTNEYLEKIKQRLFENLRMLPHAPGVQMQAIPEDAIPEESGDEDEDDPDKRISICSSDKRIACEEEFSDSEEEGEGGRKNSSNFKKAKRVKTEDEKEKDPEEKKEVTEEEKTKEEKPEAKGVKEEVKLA
How it was run: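 IC50 values reported as means of at least two separate determinations, expressed as mean ±SD.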

NCI-H460 [1] = experiment: Antimigratory activity against human NCI-H460 cells assessed as inhibition of migration at 0.5 uM incubated for 48 hrs by microscopic based wound healing test; format: functional, cell-based
How it was run: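 Scratch (wound-healing) migration assay in A375 and H460 cells seeded in 12-well plates. Cells exposed to compound, CS055, roscovitine or DMSO blank for 48 h. At least two independent experiments.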

HCT-116 [2] = experiment: Induction of cell cycle arrest in human HCT-116 cells assessed as reduction in G0/G1 phase at 0.5 to 2 uM incubated for 24 hrs by PI staining based flow cytometry; format: functional; details: dose 0.5-2 µM
How it was run: (§1)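 Treatment at 2, 1 and 0.5 μM for 24 h, alongside CS055 and roscovitine, against a DMSO (0.1 %) blank. Cells then stained with propidium iodide and analyzed by flow cytometry.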

HeLa [3] = experiment: Induction of cell cycle arrest in human HeLa cells assessed as reduction in G0/G1 phase at 0.5 to 2 uM incubated for 24 hrs by PI staining based flow cytometry; format: functional; details: dose 0.5-2 µM; how it was run: as §1
HCT-116 [4] = experiment: Induction of cell cycle arrest in human HCT-116 cells assessed as G2/M phase at 0.5 uM incubated for 24 hrs by PI staining based flow cytometry (reference value: 27.46 %); format: functional; how it was run: as §1
A-375 [5] = experiment: Induction of apoptosis in human A-375 cells assessed as viable cells at 2 uM incubated for 48 hrs by annexin V-FITC and PI staining based flow cytometry (reference value: 96.3 %); format: functional; details: read-out: Activity
A-375 [6] = experiment: Induction of apoptosis in human A-375 cells assessed as viable cells at 1 uM incubated for 48 hrs by annexin V-FITC and PI staining based flow cytometry (reference value: 96.3 %); format: functional; details: read-out: Activity
A-375 [7] = experiment: Induction of apoptosis in human A-375 cells assessed as early apoptotic cells at 1 uM incubated for 48 hrs by annexin V-FITC and PI staining based flow cytometry (reference value: 1.34 %); format: functional
A-375 [8] = experiment: Induction of apoptosis in human A-375 cells assessed as necrotic cells at 1 uM incubated for 48 hrs by annexin V-FITC and PI staining based flow cytometry (reference value: 0.139 %); format: functional
A-375 [9] = experiment: Induction of apoptosis in human A-375 cells assessed as viable cells at 0.5 uM incubated for 48 hrs by annexin V-FITC and PI staining based flow cytometry (reference value: 96.3 %); format: functional; details: read-out: Activity
HCT-116 [10] = experiment: Induction of apoptosis in human HCT-116 cells assessed as viable cells at 2 uM incubated for 48 hrs by annexin V-FITC and PI staining based flow cytometry (reference value: 93.9 %); format: functional; details: read-out: Activity
HCT-116 [11] = experiment: Induction of apoptosis in human HCT-116 cells assessed as early apoptotic cells at 2 uM incubated for 48 hrs by annexin V-FITC and PI staining based flow cytometry (reference value: 4.14 %); format: functional
HCT-116 [12] = experiment: Induction of apoptosis in human HCT-116 cells assessed as late apoptotic cells at 2 uM incubated for 48 hrs by annexin V-FITC and PI staining based flow cytometry (reference value: 1.88 %); format: functional
HCT-116 [13] = experiment: Induction of apoptosis in human HCT-116 cells assessed as necrotic cells at 2 uM incubated for 48 hrs by annexin V-FITC and PI staining based flow cytometry (reference value: 0.124 %); format: functional
HCT-116 [14] = experiment: Induction of apoptosis in human HCT-116 cells assessed as necrotic cells at 1 uM incubated for 48 hrs by annexin V-FITC and PI staining based flow cytometry (reference value: 0.124 %); format: functional
HCT-116 [15] = experiment: Induction of apoptosis in human HCT-116 cells assessed as necrotic cells at 0.5 uM incubated for 48 hrs by annexin V-FITC and PI staining based flow cytometry (reference value: 0.124 %); format: functional
NCI-H460 [16] = experiment: Induction of apoptosis in human NCI-H460 cells assessed as viable cells at 2 uM incubated for 48 hrs by annexin V-FITC and PI staining based flow cytometry (reference value: 90.4 %); format: functional; details: read-out: Activity
NCI-H460 [17] = experiment: Induction of apoptosis in human NCI-H460 cells assessed as late apoptotic cells at 1 uM incubated for 48 hrs by annexin V-FITC and PI staining based flow cytometry (reference value: 6.11 %); format: functional
HeLa [18] = experiment: Induction of apoptosis in human HeLa cells assessed as late apoptotic cells at 2 uM incubated for 48 hrs by annexin V-FITC and PI staining based flow cytometry (reference value: 0.870 %); format: functional
HeLa [19] = experiment: Induction of apoptosis in human HeLa cells assessed as necrotic cells at 2 uM incubated for 48 hrs by annexin V-FITC and PI staining based flow cytometry (reference value: 0.124 %); format: functional
HeLa [20] = experiment: Induction of apoptosis in human HeLa cells assessed as late apoptotic cells at 1 uM incubated for 48 hrs by annexin V-FITC and PI staining based flow cytometry (reference value: 0.870 %); format: functional
HeLa [21] = experiment: Induction of apoptosis in human HeLa cells assessed as early apoptotic cells at 0.5 uM incubated for 48 hrs by annexin V-FITC and PI staining based flow cytometry (reference value: 0.528 %); format: functional
HeLa [22] = experiment: Induction of apoptosis in human HeLa cells assessed as late apoptotic cells at 0.5 uM incubated for 48 hrs by annexin V-FITC and PI staining based flow cytometry (reference value: 0.870 %); format: functional
[23] = target: Cyclin-dependent kinase 2 (Homo sapiens) (UniProt P24941); experiment: Inhibition of CDK2 in human A-375 cells at 1 uM incubated for 12 hrs by DAPI and immunofluorescence staining based confocal microscopic analysis; format: cell-based
A-375 [24] = experiment: Inhibition of HDAC in human A-375 cells assessed as increase the acetylation of histone H3 at 1 uM incubated for 12 hrs by DAPI and immunofluorescence staining based confocal microscopic analysis; format: cell-based
[25] = MRT (0 to t) in ICR mouse at 4 mg/kg, iv measured upto 24 hrs by LC-MS/MS analysis; format: ADME, organism-based; details: in vivo
HCT-116 [26] = experiment: Antitumor activity against human HCT-116 cells xenografted in Balb/c mouse assessed as tumor growth inhibition at 25 mg/kg, ip administered for 21 days and measured on day 21 relative to control; format: functional; details: HCT-116, ip, 504 h, time 21 day, read-out: GI
How it was run: (§2)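 HCT116 xenografts in BALB/c nude mice. Dosing started when tumours reached 100–300 mm³: intraperitoneal injection once daily for 21 days at 25, 50 or 100 mg/kg, versus blank. Body weight monitored. Tumour growth inhibition computed against blank.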

HCT-116 [27] = experiment: Antitumor activity against human HCT-116 cells xenografted in Balb/c mouse assessed as tumor growth inhibition at 50 mg/kg, ip administered for 21 days and measured on day 21 relative to control; format: functional; details: HCT-116, ip, 504 h, time 21 day, read-out: GI; how it was run: as §2
HCT-116 [28] = experiment: Antitumor activity against human HCT-116 cells xenografted in Balb/c mouse assessed as tumor growth inhibition at 100 mg/kg, ip administered for 21 days and measured on day 21 relative to control; format: functional; details: HCT-116, ip, 504 h, time 21 day, read-out: GI; how it was run: as §2

In the case of `Cc1ccc(Nc2nc(Cl)nc3c2ncn3Cc2ccc(C(=O)Nc3ccccc3N)cc2)cc1`, the inhibition at 8 µM (HepG2) is reported as 82%, the IC50 (Histone deacetylase 1) is reported as 70.7 nM and the inhibition (NCI-H460 [1]) is reported as “Active”. The Activity (HCT-116 [2]) was “Active”, the Activity (HeLa [3]) was “Active” and the Activity (HCT-116 [4]) was 76.99%. For the same molecule, the viability at 2 µM (A-375 [5]) was 7.6%, the viability at 1 µM (A-375 [6]) was 8.06% and the Activity (A-375 [7]) was 8%. It also gave an Activity (A-375 [8]) of 0.566%, a viability at 0.5 µM (A-375 [9]) of 16.4% and a viability at 2 µM (HCT-116 [10]) of 9.72%. It also gave an Activity (HCT-116 [11]) of 76.2%, an Activity (HCT-116 [12]) of 13.4% and an Activity (HCT-116 [13]) of 0.639%. The Activity (HCT-116 [14]) was 0.65%, the Activity (HCT-116 [15]) was 1.37% and the viability at 2 µM (NCI-H460 [16]) was 31.9%. For the same molecule, the Activity (NCI-H460 [17]) was 17.5%, the Activity (HeLa [18]) was 14.1% and the Activity (HeLa [19]) was 0.243%. For the same molecule, the Activity (HeLa [20]) was 8.63%, the Activity (HeLa [21]) was 4.36% and the Activity (HeLa [22]) was 5.47%. For the same molecule, the inhibition [23] was “Active”, the inhibition (A-375 [24]) was “Active” and the MRT last at 24 h [25] was 33.8 min. For the same molecule, the inhibition in vivo at 25 mg/kg (HCT-116 [26]) was 28%, the inhibition in vivo at 50 mg/kg (HCT-116 [27]) was 40% and the inhibition in vivo at 100 mg/kg (HCT-116 [28]) was 44%.

— ChEMBL document CHEMBL4765302, “Design, synthesis and biological evaluation of novel histone deacetylase1/2 (HDAC1/2) and cyclin-dependent Kinase2 (CDK2) dual inhibitors against malignant cancer” (Eur J Med Chem, 2020)
